Test results published in paper PMC3198121 (Journal of Medicinal Chemistry, 2011).

How the values were obtained:
Format in all cases: cell-based
GPR35 [1] = biological target: T1, GPR35 (Homo sapiens, UniProt Q9HC97); assay: DMR agonist assay after shRNA knockdown of GPR35 in HT29; details: all compounds at 10 μM; n = 4; mock transfection as control
Outline: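 HT29 cells seeded at 5000/well on biosensor plates, 24 h at 37 °C, then transiently transfected (Effectene, 0.05 μg plasmid DNA) with GPR35 shRNA in GFP-expressing pGFP-V-RS vector or control plasmid. Medium was renewed next day. About 48 h post-transfection, cells were washed into HBSS (20 mM Hepes, pH 7.1) and equilibrated 1 h at 26 °C. Label-free DMR was recorded kinetically after a 2 min baseline and compound addition.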

GPR35 [2] = biological target: T1, GPR35; assay: Tango β-arrestin translocation gene reporter assay in Tango GPR35-bla U2OS cells; details: for agonist type in Tango β-arrestin translocation assay: compared to zaprinast; for Tango assays % zaprinast: efficacy relative to zaprinast, Tango GPR35-bla U2OS cells
GPR35 [3] = biological target: T1, GPR35; assay: DMR agonist assay in HT-29 cells; details: for agonist type in DMR assay: compared to zaprinast; for fold decrease in potency relative to 16a: compared with compound 16a
GPR35 [4] = biological target: T1, GPR35; details: HT29; for blockage of the compound-induced DMR by compound 17: compound 17 at 64 μM
GPR35 [5] = biological target: T1, GPR35; assay: Receptor internalization assay in HT29; details: HT-29; 1 μM 16a, 10 μM 15a; 1 h at 37 °C
Outline: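 HT29 cells seeded at 10000/well on chamber slides, 24 h at 37 °C, then exposed to compound or matching DMSO for 1 h at 37 °C. Cells were fixed in 4% formaldehyde for 15 min and blocked/permeabilized for 2 h (goat serum, BSA, Triton X-100). Staining used anti-GPR35 T-14 (intracellular epitope, 1:500, 24 h), then Alexa Fluor 594 anti-goat (1:500, 1 h RT), with DAPI nuclei. Read by confocal imaging.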

GPR35 [6] = biological target: T1, GPR35; details: zaprinast 1 μM in DMSO treated cells; n = 90

T1 sequence (Q9HC97 whole entry): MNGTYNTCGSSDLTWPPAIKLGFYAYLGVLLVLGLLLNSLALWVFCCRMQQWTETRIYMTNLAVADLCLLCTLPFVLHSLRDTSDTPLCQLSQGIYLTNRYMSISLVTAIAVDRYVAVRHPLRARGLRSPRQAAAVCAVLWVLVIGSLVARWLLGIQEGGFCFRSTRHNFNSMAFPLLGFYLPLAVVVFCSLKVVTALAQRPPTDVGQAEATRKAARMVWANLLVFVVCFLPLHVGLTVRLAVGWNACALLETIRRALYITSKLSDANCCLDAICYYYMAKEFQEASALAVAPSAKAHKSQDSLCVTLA

| SMILES | effect of shRNA knockdown of GPR35 on the compound-induced DMR (GPR35 [1]) | response in Tango assay (GPR35 [2]) | agonist type in Tango β-arrestin translocation assay (GPR35 [2]) | blockage of the compound-induced DMR by compound 17 (GPR35 [4]) | further results |
| --- | --- | --- | --- | --- | --- |
| CC1=C(C#N)C(=C(C#N)C#N)OC1(C)c1ccc(Cl)c(Cl)c1 (centres unmarked) [Compound 1, 2-(3-cyano-5-(3,4-dichlorophenyl)-4,5-dimethylfuran-2(5H)-ylidene)malononitrile] | significantly attenuated | dose-dependent and saturable responses | partial agonist | – | agonist type in DMR assay (GPR35 [3]): full agonist |
| CC1=C(C#N)C(=C(C#N)C#N)OC1(c1ccccc1)C(F)(F)F (centres unmarked) [Compound 3, 2-(3-cyano-4-methyl-5-phenyl-5-(trifluoromethyl)furan-2(5H)-ylidene)malononitrile] | – | dose-dependent and saturable responses | partial agonists | – | – |
| CC1=C(C#N)C(=C(C#N)C#N)OC1(C)c1ccc(Cl)c(Cl)c1Cl (centres unmarked) [Compound 5, 2-(3-cyano-4,5-dimethyl-5-(2,3,4-trichlorophenyl)furan-2(5H)-ylidene)malononitrile] | – | – | – | only partially suppressed | fold decrease in potency to trigger DMR signal relative to 1 (GPR35 [3]; DMR EC50, compared with compound 1): 350 fold |
| CC1=C(C#N)C(=C(C#N)C#N)OC12CCCCC2 [Compound 7, 2-(3-cyano-4-methyl-1-oxaspiro[4.5]dec-3-en-2-ylidene)malononitrile] | – | detectable responses | partial agonists | only partially suppressed | Tango assays % zaprinast (GPR35 [2]): weak |
| CC1=C(C#N)C(=C(C#N)C#N)OC1(C)c1ccc(F)cc1F (centres unmarked) [Compound 8, 2-(3-cyano-5-(2,4-difluorophenyl)-4,5-dimethylfuran-2(5H)-ylidene)malononitrile] | – | – | – | only partially suppressed | – |
| CC1=C(C#N)C(=C(C#N)C#N)OC1(C)C [Compound 9, 2-(3-Cyano-4,5,5-trimethylfuran-2(5H)-ylidene)malononitrile] | significantly attenuated | detectable responses | partial agonists | – | Tango assays % zaprinast (GPR35 [2]): weak |
| O=C(O)c1cc2sccc2s1 [Compound 10, Thieno[3,2-b]thiophene-2-carboxylic Acid] | – | detectable responses | partial agonists | – | fold decrease in potency relative to 16a (GPR35 [3]; DMR EC50): over 600 fold |
| CCCCCCc1c(C(=O)O)sc2ccsc12 [Compound 11, 3-Hexylthieno[3,2-b]thiophene-2-carboxylic Acid] | – | detectable responses | partial agonists | only partially suppressed | fold decrease in potency relative to 16a (GPR35 [3]; DMR EC50): about 54 fold |
| CCCCCCc1csc2cc(C(=O)O)sc12 [Compound 12, 6-Hexylthieno[3,2-b]thiophene-2-carboxylic Acid] | – | detectable responses | partial agonists | – | – |
| Cc1csc2c1sc1cc(C(=O)O)sc12 [Compound 13, 5-Methyldithieno[3,2-b:2′,3′-d]thiophene-2-carboxylic Acid] | significantly attenuated | detectable responses | partial agonists | only partially suppressed | – |
| CCOC(=O)c1sc2c(Br)csc2c1C [Compound 15a, Ethyl 6-Bromo-3-methylthieno[3,2-b]thiophene-2-carboxylate] | – | – | – | – | internalization of endogenous GPR35 (GPR35 [5]): unable to trigger receptor internalization |
| COC(=O)c1cnn(-c2ccc(F)cc2F)c1/C=N/NC(=S)NC(C)(C)C [Compound 17, methyl-5-[(tert-butylcarbamothioylhydrazinylidene)methyl]-1-(2,4-difluorophenyl)-pyrazole-4-carboxylate, reference compound] | – | – | – | – | blockage of the zaprinast DMR by compound 17 (GPR35 [4]; compound 17 at 64 μM (highest dose)): almost completely blocked; DMR agonist activity in HT-29 (GPR35 [3]): did not lead to any detectable DMR |
| CCCOc1ccccc1-c1nc2[nH]nnc2c(=O)[nH]1 [zaprinast, reference compound] | significantly attenuated | – | – | – | zaprinast DMR amplitude in the desensitization step (positive control) (GPR35 [6]): 238 ± 25 pm; Tango assays % zaprinast (GPR35 [2]): 100 ± 7%; DMR assays % zaprinast (GPR35 [3]; efficacy relative to zaprinast, HT-29, DMR amplitude at 8 min post stimulation): 100 ± 5%; DMR amplitude, maximal response (GPR35 [3]; zaprinast 1 μM (saturating dose), about 8 min poststimulation, n = 32): 246 ± 11 pm |

More lines, main results first:

| effect of shRNA knockdown of GPR35 on the compound-induced DMR (GPR35 [1]) | response in Tango assay (GPR35 [2]) | agonist type in Tango β-arrestin translocation assay (GPR35 [2]) | blockage of the compound-induced DMR by compound 17 (GPR35 [4]) | SMILES | further results |
| --- | --- | --- | --- | --- | --- |
| significantly attenuated | dose-dependent and saturable responses | full agonist | – | Cc1c(C(=O)O)sc2c(Br)csc12 [Compound 16a, 6-Bromo-3-methylthieno[3,2-b]thiophene-2-carboxylic Acid] | internalization of endogenous GPR35 (GPR35 [5]): significant internalization; agonist type in DMR assay (GPR35 [3]): full agonist |
| – | detectable responses | partial agonists | – | CCCCCCCCc1c(C(=O)O)sc2c(Br)csc12 [Compound 16b, 6-Bromo-3-octylthieno[3,2-b]thiophene-2-carboxylic Acid] | – |
| – | dose-dependent and saturable responses | partial agonists | – | CCCCCCCCCCCc1c(C(=O)O)sc2c(Br)csc12 [Compound 16c, 6-Bromo-3-undecylthieno[3,2-b]thiophene-2-carboxylic Acid] | – |
